Measurements: ChEMBL document CHEMBL1811848 (Bioorg Med Chem Lett, 2011)

Tests used:
[1] = target: T1, Peroxisome proliferator-activated receptor gamma (Homo sapiens, UniProt P37231); assay: Transactivation of human PPARgamma expressed in human HepG2 cells co-transfected with PPRE3-TK-Luc by luciferase reporter gene assay; type: cell-based
T1 sequence (P37231 whole entry): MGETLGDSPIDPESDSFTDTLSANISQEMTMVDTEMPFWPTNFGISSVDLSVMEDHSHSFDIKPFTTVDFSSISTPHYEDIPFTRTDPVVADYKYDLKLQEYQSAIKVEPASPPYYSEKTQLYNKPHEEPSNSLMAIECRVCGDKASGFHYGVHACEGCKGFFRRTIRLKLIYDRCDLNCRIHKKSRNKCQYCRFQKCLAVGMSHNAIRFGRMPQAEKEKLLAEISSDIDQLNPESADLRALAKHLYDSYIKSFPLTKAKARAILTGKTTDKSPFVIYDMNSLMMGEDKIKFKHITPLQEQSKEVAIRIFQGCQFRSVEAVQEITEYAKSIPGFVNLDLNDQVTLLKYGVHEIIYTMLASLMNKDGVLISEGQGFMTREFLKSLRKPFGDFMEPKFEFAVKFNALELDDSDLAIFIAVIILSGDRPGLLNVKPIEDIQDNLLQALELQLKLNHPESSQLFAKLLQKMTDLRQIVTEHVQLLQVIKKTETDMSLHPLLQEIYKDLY
Outline: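 HepG2 cells transfected with pSG5 vector carrying hPPARα, hPPARγ or hPPARδ cDNA, co-transfected with PPRE3-TK-luc. Firefly luciferase activity measured with a commercial kit. β-galactosidase activity read on an ELISA reader. Controls: WY14643 (α), rosiglitazone (γ), GW501516 (δ).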

Mus musculus [2] = assay: Antihyperglycemic activity in db/db mouse assessed as reduction in plasma glucose level at 0.003 mg/kg, po; type: functional; parameters: scale not given: the % may be the effect or the level left
[3] = Half life in fasting Wistar rat at 30 mg/kg, po; type: ADME, organism-based; parameters: dose 30 mg/kg, route oral; details: in vivo
Outline: (§1)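 Fasted male Wistar rats received one oral dose of 30 mg/kg. Plasma Cmax, T1/2 and Tmax are reported as mean ± SD of n = 3.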

Mus musculus [4] = assay: Antihyperglycemic activity in db/db mouse assessed as reduction in plasma glucose level at 3 mg/kg, po; type: functional; parameters: scale not given: the % may be the effect or the level left
Mus musculus [5] = species: Mus musculus; assay: Antihyperglycemic activity in db/db mouse assessed as reduction in plasma glucose level; type: functional
Rattus norvegicus [6] = assay: Toxicity in male Wistar rat assessed as creatinine level at 30 mg/kg, po measured after 28 days (reference value: 0.47 +/- 0.03 mg/dl); type: organism-based; parameters: dose 30 mg/kg, route oral; details: in vivo, 672 h
Rattus norvegicus [7] = assay: Toxicity in female Wistar rat assessed as urea level at 3 mg/kg, po measured after 28 days (reference value: 33.05 +/- 2.02 mg/dl); type: organism-based; parameters: dose 3 mg/kg, route oral; details: in vivo, 672 h
Rattus norvegicus [8] = assay: Toxicity in female Wistar rat assessed as urea level at 30 mg/kg, po measured after 28 days (reference value: 33.05 +/- 2.02 mg/dl); type: organism-based; parameters: dose 30 mg/kg, route oral; details: in vivo, 672 h
Rattus norvegicus [9] = assay: Toxicity in male Wistar rat assessed as epididymine to body weight ratio at 30 mg/kg, po measured after 28 days (reference value: 0.391 +/- 0.017); type: organism-based; parameters: dose 30 mg/kg, route oral; details: in vivo, 672 h
Rattus norvegicus [10] = assay: Toxicity in female Wistar rat assessed as creatinine level at 3 mg/kg, po measured after 28 days (reference value: 0.42 +/- 0.04 mg/dl); type: organism-based; parameters: dose 3 mg/kg, route oral; details: in vivo, 672 h
Mus musculus [11] = assay: Hypolipidemic activity in db/db mouse assessed as reduction in triglyceride level at 0.01 mg/kg, po; type: functional; parameters: scale not given: the % may be the effect or the level left
Rattus norvegicus [12] = assay: Toxicity in female Wistar rat assessed as heart to body weight ratio at 3 mg/kg, po measured after 28 days (reference value: 0.403 +/- 0.010); type: organism-based; parameters: dose 3 mg/kg, route oral; details: in vivo, 672 h
Rattus norvegicus [13] = assay: Toxicity in female Wistar rat assessed as spleen to body weight ratio at 3 mg/kg, po measured after 28 days (reference value: 0.237 +/- 0.012); type: organism-based; parameters: dose 3 mg/kg, route oral; details: in vivo, 672 h
Rattus norvegicus [14] = assay: Toxicity in female Wistar rat assessed as adrenal to body weight ratio at 3 mg/kg, po measured after 28 days (reference value: 0.028 +/- 0.001); type: organism-based; parameters: dose 3 mg/kg, route oral; details: in vivo, 672 h
Rattus norvegicus [15] = assay: Toxicity in male Wistar rat assessed as urea level at 3 mg/kg, po measured after 28 days (reference value: 30.52 +/- 0.79 mg/dl); type: organism-based; parameters: dose 3 mg/kg, route oral; details: in vivo, 672 h
[16] = target: T2, Peroxisome proliferator-activated receptor gamma (Homo sapiens) (UniProt P37231); assay: Transactivation of human PPARgamma expressed in human HepG2 cells co-transfected with PPRE3-TK-Luc by luciferase reporter gene assay relative to Rosiglitazone; type: cell-based
T2 sequence (whole entry): T1 sequence (P37231 whole entry)
Outline: (§2)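 Same HepG2 hPPARα or hPPARγ / PPRE3-TK-luc luciferase transactivation assay. Efficacy expressed as percent of maximal response, normalized to 100% for the reference agonist: WY-14643 for α, rosiglitazone for γ.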

Rattus norvegicus [17] = assay: Toxicity in male Wistar rat assessed as kidney to body weight ratio at 30 mg/kg, po measured after 28 days (reference value: 0.745 +/- 0.012); type: organism-based; parameters: dose 30 mg/kg, route oral; details: in vivo, 672 h
Mus musculus [18] = assay: Antihyperglycemic activity in db/db mouse assessed as reduction in plasma glucose level at 0.03 mg/kg, po; type: functional; parameters: scale not given: the % may be the effect or the level left
[19] = Tmax in fasting Wistar rat at 30 mg/kg, po; type: ADME, organism-based; parameters: dose 30 mg/kg, route oral; details: in vivo; outline: as §1
[20] = target: T3, Peroxisome proliferator-activated receptor alpha (Homo sapiens) (UniProt Q07869); assay: Transactivation of human PPARalpha expressed in human HepG2 cells co-transfected with PPRE3-TK-Luc by luciferase reporter gene assay relative to WY14643; type: cell-based; outline: as §2
T3 sequence (whole entry): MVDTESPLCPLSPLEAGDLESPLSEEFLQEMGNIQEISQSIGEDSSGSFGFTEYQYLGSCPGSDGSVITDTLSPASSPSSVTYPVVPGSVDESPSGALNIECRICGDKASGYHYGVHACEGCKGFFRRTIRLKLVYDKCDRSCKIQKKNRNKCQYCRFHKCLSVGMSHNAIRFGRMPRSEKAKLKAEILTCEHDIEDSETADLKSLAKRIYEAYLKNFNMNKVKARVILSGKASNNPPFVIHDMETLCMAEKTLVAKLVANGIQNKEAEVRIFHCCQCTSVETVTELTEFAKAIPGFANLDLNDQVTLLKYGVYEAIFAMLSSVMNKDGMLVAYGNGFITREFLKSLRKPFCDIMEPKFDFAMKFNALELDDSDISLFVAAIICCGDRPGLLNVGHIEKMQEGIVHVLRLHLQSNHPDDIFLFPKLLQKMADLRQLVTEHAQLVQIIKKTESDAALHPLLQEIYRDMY

Rattus norvegicus [21] = assay: Toxicity in female Wistar rat assessed as liver to body weight ratio at 3 mg/kg, po measured after 28 days (reference value: 3.091 +/- 0.087); type: organism-based; parameters: dose 3 mg/kg, route oral; details: in vivo, 672 h
Rattus norvegicus [22] = assay: Toxicity in female Wistar rat assessed as SGPT level at 3 mg/kg, po measured after 28 days (reference value: 30.44 +/- 1.59 U/L); type: organism-based; parameters: dose 3 mg/kg, route oral; details: in vivo, 672 h
Mus musculus [23] = assay: Hypolipidemic activity in Swiss albino mouse assessed as reduction in triglyceride level at 0.1 mg/kg, po; type: functional; parameters: scale not given: the % may be the effect or the level left
Rattus norvegicus [24] = assay: Toxicity in female Wistar rat assessed as ovary to body weight ratio at 3 mg/kg, po measured after 28 days (reference value: 0.039 +/- 0.005); type: organism-based, Female gonad; parameters: dose 3 mg/kg, route oral; details: in vivo, 672 h
Mus musculus [25] = assay: Antihyperglycemic activity in db/db mouse assessed as reduction in plasma glucose level at 0.01 mg/kg, po; type: functional; parameters: scale not given: the % may be the effect or the level left

CCO[C@@H](Cc1ccc(OCCc2nc(-c3ccc(C)s3)oc2C)cc1)C(=O)O
EC50 [1]: 18 pM
Activity (Mus musculus [2]): 47.1%
half-life [3]: 7.4 h
Activity (Mus musculus [4]): 62.2%
ED50 (Mus musculus [5]): 0.166 mg/kg
Activity (Rattus norvegicus [6]): 0.37 mg/dL
Activity (Rattus norvegicus [7]): 29.19 mg/dL
Activity (Rattus norvegicus [8]): 37.39 mg/dL
Ratio (Rattus norvegicus [9]): 0.432
Activity (Rattus norvegicus [10]): 0.36 mg/dL
Activity (Mus musculus [11]): 6.6%
Ratio (Rattus norvegicus [12]): 0.46
Ratio (Rattus norvegicus [13]): 0.257
Ratio (Rattus norvegicus [14]): 0.02
Activity (Rattus norvegicus [15]): 31.24 mg/dL
Emax [16]: 165%
Ratio (Rattus norvegicus [17]): 0.955
Activity (Mus musculus [18]): 52.1%
Tmax [19]: 0.667 h
Emax [20]: 116%
Ratio (Rattus norvegicus [21]): 6.221
Activity (Rattus norvegicus [22]): 22.46 U/L
Activity (Mus musculus [23]): 71.8%
Ratio (Rattus norvegicus [24]): 0.02
Activity (Mus musculus [25]): 52.7%
